In PMC5726523 (Nature chemistry, 2017):
Changes are numbered by the printed parent chain.

Key:
TGIF1-SIN3A interaction = biological target: T1, TGIF1-SIN3A interaction (Homo sapiens, UniProt Q96ST3); experiment: SILAC co-immunoprecipitation-MS proteomics, SIN3A-TGIF1; type: biochemical; conditions: 50 μM, 1 h, co-IP MS proteomics
T1 sequence (Q96ST3 1-400): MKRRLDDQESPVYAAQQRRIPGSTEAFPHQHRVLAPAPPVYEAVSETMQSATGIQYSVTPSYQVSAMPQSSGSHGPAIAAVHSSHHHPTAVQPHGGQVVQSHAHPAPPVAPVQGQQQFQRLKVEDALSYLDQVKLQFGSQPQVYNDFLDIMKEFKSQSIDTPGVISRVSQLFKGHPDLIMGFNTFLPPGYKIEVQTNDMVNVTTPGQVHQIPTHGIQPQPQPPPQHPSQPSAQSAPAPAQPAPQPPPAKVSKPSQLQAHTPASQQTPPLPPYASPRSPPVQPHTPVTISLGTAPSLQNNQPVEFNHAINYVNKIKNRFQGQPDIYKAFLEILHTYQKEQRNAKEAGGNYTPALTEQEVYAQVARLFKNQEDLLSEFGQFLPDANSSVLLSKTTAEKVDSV
Outline: (§1)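 HEK293T cells were metabolically labeled with isotopically differentiated amino acids. Heavy cells were transfected with Flag-SIN3A and light cells with Flag-GFP. Cells were lysed and anti-Flag immunoprecipitated. Heavy and light IPs were combined, trypsin-digested and run on LC-MS/MS. SIN3A interactors were proteins enriched >five-fold over GFP. Paired comparisons were WT vs K155W-SIN3A, and DMSO vs test compound (50 μM, 1 h) on WT.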

K155 of SIN3A [1] = biological target: T2, K155 of SIN3A (Homo sapiens, UniProt Q96ST3); experiment: competitive isoTOP-ABPP, SIN3A K155; type: binding; conditions: 50 μM, human cancer cell proteomes
T2 sequence (Q96ST3 1-1273): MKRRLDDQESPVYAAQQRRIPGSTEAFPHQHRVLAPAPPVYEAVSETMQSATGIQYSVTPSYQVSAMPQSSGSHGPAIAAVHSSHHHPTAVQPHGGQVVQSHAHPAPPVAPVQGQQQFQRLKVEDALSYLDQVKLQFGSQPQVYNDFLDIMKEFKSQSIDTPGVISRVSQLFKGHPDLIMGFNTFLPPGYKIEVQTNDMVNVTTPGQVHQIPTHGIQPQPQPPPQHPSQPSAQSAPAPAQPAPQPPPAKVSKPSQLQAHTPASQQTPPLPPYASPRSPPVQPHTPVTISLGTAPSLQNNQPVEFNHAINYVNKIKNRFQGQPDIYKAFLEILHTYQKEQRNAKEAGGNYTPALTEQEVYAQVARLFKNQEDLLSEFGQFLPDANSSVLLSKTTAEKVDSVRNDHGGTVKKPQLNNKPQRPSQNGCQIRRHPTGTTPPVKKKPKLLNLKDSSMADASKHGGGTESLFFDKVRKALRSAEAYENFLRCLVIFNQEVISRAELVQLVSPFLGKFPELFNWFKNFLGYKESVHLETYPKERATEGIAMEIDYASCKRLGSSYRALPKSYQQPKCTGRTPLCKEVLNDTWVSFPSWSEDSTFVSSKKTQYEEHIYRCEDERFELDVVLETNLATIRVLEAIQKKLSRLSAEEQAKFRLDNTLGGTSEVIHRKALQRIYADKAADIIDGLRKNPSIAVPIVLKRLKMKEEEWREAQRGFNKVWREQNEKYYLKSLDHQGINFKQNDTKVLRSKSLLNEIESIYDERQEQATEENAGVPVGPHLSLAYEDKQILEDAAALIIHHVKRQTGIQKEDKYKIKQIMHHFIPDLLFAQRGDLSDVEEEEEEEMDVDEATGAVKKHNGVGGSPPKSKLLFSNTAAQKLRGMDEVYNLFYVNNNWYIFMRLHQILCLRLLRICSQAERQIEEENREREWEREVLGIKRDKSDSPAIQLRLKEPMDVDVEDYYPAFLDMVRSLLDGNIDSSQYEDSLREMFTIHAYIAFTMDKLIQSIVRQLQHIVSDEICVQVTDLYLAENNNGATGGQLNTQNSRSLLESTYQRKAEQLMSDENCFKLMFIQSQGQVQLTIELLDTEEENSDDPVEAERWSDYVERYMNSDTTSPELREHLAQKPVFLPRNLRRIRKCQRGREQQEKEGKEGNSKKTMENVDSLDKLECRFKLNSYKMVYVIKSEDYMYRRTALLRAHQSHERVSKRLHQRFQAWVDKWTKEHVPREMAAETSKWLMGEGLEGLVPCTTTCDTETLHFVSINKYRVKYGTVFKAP
Outline: (§2)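 Human cancer cell proteomes were pretreated with an amine-reactive electrophilic fragment (50–100 μM) or DMSO, then probe 1 (100 μM). Labeled proteins were CuAAC-conjugated to isotopic TEV-cleavable azide-biotin tags (DMSO heavy, fragment light), combined and analysed by isoTOP-ABPP. R = DMSO/fragment MS1 peak ratio of probe-labeled peptides. R ≥ 4 (≥75% loss of enrichment) defines liganding.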

SIN3A-TGIF2 interaction = biological target: T3, SIN3A-TGIF2 interaction (Homo sapiens, UniProt Q96ST3); experiment: co-immunoprecipitation western blot, Flag-SIN3A / Myc-TGIF2; type: biochemical; conditions: 50 μM, 1 h
T3 sequence (Q96ST3 1-400): T1 sequence (Q96ST3 1-400)
Outline: (§3)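 Flag-SIN3A (a.a. 1-400, WT or K155 mutants) or Flag-GFP was co-expressed in HEK 293T cells with Myc-TGIF1 or Myc-TGIF2. Lysates were treated with DMSO or test compound (50 μM, 1 h), immunoprecipitated and analysed by anti-Myc western blot. Four biological replicates, mean ± SD. Unpaired Student's t-test, WT + compound vs K155R + compound.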

[2] = biological target: T4, SIN3A K155R-TGIF1 interaction (Homo sapiens, UniProt Q96ST3, K155R); experiment: co-immunoprecipitation western blot, Flag-SIN3A K155R / Myc-TGIF1; type: biochemical; conditions: 50 μM, 1 h
T4 sequence (Q96ST3 1-400 K155R): T1 sequence (Q96ST3 1-400) with K155R
Outline: as §3

TGIF2-SIN3A interaction = biological target: T5, TGIF2-SIN3A interaction (Homo sapiens, UniProt Q96ST3); experiment: SILAC co-immunoprecipitation-MS proteomics, SIN3A-TGIF2; type: biochemical; conditions: 50 μM, 1 h, co-IP MS proteomics
T5 sequence (Q96ST3 1-400): T1 sequence (Q96ST3 1-400)
Outline: as §1

SIN3A-TGIF1 interaction = biological target: T6, SIN3A-TGIF1 interaction (Homo sapiens, UniProt Q96ST3); experiment: co-immunoprecipitation western blot, Flag-SIN3A / Myc-TGIF1; type: biochemical; conditions: 50 μM, 1 h, anti-Myc blotting
T6 sequence (Q96ST3 1-400): T1 sequence (Q96ST3 1-400)
Outline: as §3

K155 of SIN3A [3] = biological target: T7, K155 of SIN3A (Homo sapiens, UniProt Q96ST3); experiment: gel-based ABPP, blockade of probe labeling of SIN3A; type: binding; conditions: read-out: apparent IC50, blockade of probe labeling of K155, lysates of HEK293T cells expressing Flag-SIN3A a.a. 1-400
T7 sequence (Q96ST3 1-400): T1 sequence (Q96ST3 1-400)

K35 in transthyretin TTR = K35 in transthyretin TTR (Homo sapiens, UniProt P02766); experiment: competitive isoTOP-ABPP, TTR K35; type: binding; conditions: compared with fragments 29 and 30
Outline: as §2

K89 of NUDT2 = K89 of NUDT2 (Homo sapiens, UniProt P50583); experiment: competitive isoTOP-ABPP, NUDT2 K89; type: binding
Outline: as §2

NUDT2 [4] = biological target: T8, NUDT2 (Homo sapiens, UniProt P50583); experiment: NUDT2 substrate assay; type: biochemical; conditions: compared with gel-based ABPP IC50 of 2 μM
NUDT2 [5] = biological target: T8, NUDT2; experiment: gel-based ABPP, blockade of probe labeling of NUDT2; type: binding; conditions: read-out: apparent IC50, blockade of probe labeling of NUDT2
Outline: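 Flag-tagged NUDT2 was recombinantly expressed in HEK 293T cells. Samples were treated with test compound, then a lysine-reactive probe, and analysed by gel-based ABPP. Apparent IC50 is from blockade of probe labeling of the liganded lysine.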

T8 sequence (P50583 whole entry): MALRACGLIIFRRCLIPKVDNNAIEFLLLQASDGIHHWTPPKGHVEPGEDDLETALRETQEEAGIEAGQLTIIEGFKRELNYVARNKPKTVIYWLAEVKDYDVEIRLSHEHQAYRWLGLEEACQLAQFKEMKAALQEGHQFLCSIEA
K89 of NUDT2, sequence (P50583 whole entry): as above

With `O=C(Oc1c(F)c(F)c(F)c(F)c1F)c1cc(C(F)(F)F)cc(C(F)(F)F)c1` [fragment 21] the “effect on TGIF1-SIN3A interaction” value (TGIF1-SIN3A interaction) was “strongly blocked”, the “R value (DMSO/fragment) for tryptic peptide containing K155” value (K155 of SIN3A [1]) was 20 and the “blockade of probe 1 labeling of K155” value (K155 of SIN3A [1]) was greater than 95%. For the same molecule, the “effect on co-immunoprecipitation of TGIF2 with SIN3A” value (SIN3A-TGIF2 interaction) was “partial blockade”, the “effect on SIN3A-TGIF1 interaction with K155R mutant” value [2] was “conferred resistance” and the “effect on TGIF2-SIN3A interaction” value (TGIF2-SIN3A interaction) was “marginal effect”. The “effect on co-immunoprecipitation of TGIF1 with SIN3A” value (SIN3A-TGIF1 interaction) was “blocked” and the IC50 (K155 of SIN3A [3]) was 5 µM.

With `O=C(Oc1ccc([N+](=O)[O-])cc1[N+](=O)[O-])c1cc(C(F)(F)F)cc(C(F)(F)F)c1` [fragment 31] the “targeting of K35 of TTR” value (K35 in transthyretin TTR) was “preferentially targeted”.

With `COC(=O)NC(=NC(=O)OCC1c2ccccc2-c2ccccc21)n1cccn1` [fragment 49] the “reactivity with K89 of NUDT2” value (K89 of NUDT2) was “preferentially reacting”, the “IC50, inhibition of NUDT2 activity” value (NUDT2 [4]) was “equivalent IC50 value” and the IC50 (NUDT2 [5]) was 2 µM.
